From PubChem
Hits are enriched below; roughly 12% of the tested compounds scored in any of these assays.
PKD1 inh = inhibitors of human PKD1 kinase; inhibition, % (concentration not given with the values); PKD1 kinase fluorescence polarization assay; 200,000 tested, 0.056% active
Rad51 HR inh = blocks human Rad51 in homologous recombination | hRad51 DNA strand exchange, fluorescence dequenching | inhibition, % at 10 µM | 200,000 tested, 0.085% active | AID 1385;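 active = inhibition above 40% at the single screening dose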
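material = hRad51 filaments on single-stranded DNA | reagent = Donor/quencher-labelled 47-bp dsDNA substrate | compound = 10 µM final, single point | schedule = strand-exchange reaction 15 min at room temperature | measured by = fluorescein emission 520 nm, excitation 485 nm | read-out basis = % inhibition versus plate control and blank means | benchmarks = plate controls and plate blanks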
Arbovirus inh = blocks arbovirus infection | arbovirus infection cell-based antiviral screen | 200,000 tested, 0.37% active | inhibition, % at 10 µM | AID 1251; in the data active = inhibition above about 30%
Wee1 degr inh = inhibitors of human Wee1 degradation; reporter increase, % at 5 µM; P30291; HeLa Luc-Wee1K328M stability, luciferase luminescence; 100% = proteasome inhibitor MG132 effect; 220,000 tested, 1.2% active;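 active = activation above the mean of all tested compounds plus 3 SD, set per screening run, cut at about 8.8% in these data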;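 note: cells exposed to compound for 20 h before luminescence read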
Lmaj promast = inhibitors of Leishmania major promastigote growth; 200,000 tested, 9% active; Leishmania major promastigotes, resazurin fluorescence viability; AID 1063; inhibition, % at 10 µM;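 note: promastigotes grown with compound for 44 hours at 28 °C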
CHOP inhibitor = blocks CHOP induction under ER stress; CHO-K1 CHOP-promoter luciferase, tunicamycin-induced, 15-18 h; inhibition, % at 10 µM; 220,000 tested, 3.8% active;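 active = compounds that reduced the stress-induced luciferase reporter signal by more than about 70% of percent inhibition, limit read from the data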
A number is an active result; n = inactive; x = no result shown. Cut-off read from the data, not from the text of the source, unless noted: active = inhibition above about 50%; inactive = the rest.

SMILES	PKD1 inh	Rad51 HR inh	Arbovirus inh	Wee1 degr inh	Lmaj promast	CHOP inhibitor
CSc1cccc(NC(=O)/C=C/c2ccccc2)c1	n	n	n	n	n	n
Cn1c(/C=C/c2ccc([N+](=O)[O-])o2)nc2ccccc2c1=O	n	n	n	n	100	x
Cc1ccc2cc3cc(C(=O)N(CC(=O)NC4CCCC4)c4cccc(C)c4C)sc3nc2c1	n	n	n	n	51.0	n
CS(=O)(=O)NCCSc1cc(C(F)(F)F)nc2ccccc12	x	n	x	n	x	n
O=C(NN1C(=O)c2ccccc2C1=O)c1ccc2c(c1)C(=O)N(CC1CCCO1)C2=O (configuration not stated)	x	n	x	n	x	n
CCOc1ccc(NC(=S)N2CCCN(Cc3cccc(Cl)c3)C2)cc1	n	n	n	n	82	n
CCCc1cc(=O)n2[nH]c(NCc3ccc(Cl)cc3Cl)nc2n1	n	n	n	n	n	n
O=C(Nc1ccc(-c2nc3ccccc3[nH]2)cc1)c1ccco1	n	x	n	n	n	n
Cc1ccc(NC(=O)CSc2nnc(Cc3cccn3C)n2-c2ccc(F)cc2)c(C)c1	n	n	n	n	62	n
CCOC(=O)C1=C(C)NC(C)=C(C(=O)OCC)C1C	n	n	n	n	n	n
O=C(N/N=C/c1cc([N+](=O)[O-])ccc1O)C12CC3CC(CC(C3)C1)C2	n	n	n	n	97	n
Cc1cccc(NC(=S)N=Nc2c(O)[nH]c3ccccc23)c1	n	n	n	n	97.0	87.0
COc1cccc(O)c1CN1CCCC(C(=O)c2cccc(C(F)(F)F)c2)C1 (configuration not stated)	n	x	n	n	n	n
CC(=O)NS(=O)(=O)c1ccc(NC(=O)C(Sc2ccccc2)c2ccccc2)cc1 (configuration not stated)	n	n	n	n	n	n
CC(C)OC(=O)Nc1ccc2c(c1)N(C(=O)CCN1CCOCC1)c1ccccc1CC2	n	n	n	n	n	n
CCC(C)C(=O)Nc1nc(C)c(-c2csc(Nc3ccc(Cl)cc3)n2)s1 (configuration not stated)	n	n	n	n	n	n
Cc1nn2cc(-c3ncc(C(F)(F)F)cc3Cl)cnc2c1Br	n	n	n	n	n	74
Cc1[nH]n(-c2ccccc2)c(=O)c1C(C[N+](=O)[O-])c1ccc(Cl)cc1 (configuration not stated)	n	n	n	n	n	n
Cn1c(NC(=O)C[n+]2cc(-c3ccc(Cl)c(Cl)c3)n3c2CCC3)cc(=O)n(C)c1=O	n	n	n	n	88	n
O=C(Cn1nnc(-c2ccccc2Cl)n1)N1CCN(S(=O)(=O)c2ccc(Cl)cc2)CC1	n	n	n	n	99	n
CCN(CC(=O)NCc1ccc(F)cc1)CC(=O)Nc1ccc(S(=O)(=O)N2CCCC2)cc1	n	n	n	n	98	n
COc1ccc(C(=O)C2CCCN(Cc3cccn3-c3ccc(Cl)cn3)C2)c(OC)c1 (configuration not stated)	n	n	n	n	95	n
CCCCC(=O)Nc1ccc(C(=O)NNC(=S)NC(=O)c2cccs2)cc1	n	n	n	n	62	n
CC(C)C(NC(=O)C(Cc1ccccc1)NC(=O)OCc1ccccc1)C(=O)O (configuration not stated)	n	n	n	n	n	n
CCOc1ccccc1NC(=O)C1CCN(S(=O)(=O)c2ccc(OC)c(OC)c2)CC1	n	n	n	n	n	n
SMILES	PKD1 inh	Rad51 HR inh	Arbovirus inh	Wee1 degr inh	Lmaj promast	CHOP inhibitor
CCc1ccc(OCCn2cccn2)cc1	n	n	n	n	n	n
COc1cc(Cl)c(C)cc1NC(=O)CNC(C)c1ccccc1OC (configuration not stated)	n	n	n	n	n	n
COc1cc(CN2CCN(c3cccc(C)c3C)CC2)cc(Br)c1O	n	n	n	n	95.4	90.6
Cn1nc(C(=O)N2CCN(S(=O)(=O)/C=C/c3ccccc3)CC2)c2ccccc2c1=O	n	n	n	n	n	n
O=C(CSc1nnc2c(Cl)cc(Cl)cn12)N1CCN(c2ccc(F)cc2)CC1	n	n	n	n	53	n
O=C(/C=C/c1cccc(Cl)c1)NCc1ccccc1	n	n	n	n	n	n
NC(=S)NC1CC2CC1C1C=CCC21 (configuration not stated)	x	n	x	9.5	x	n
O=C(CNS(=O)(=O)c1ccc(Br)cc1)N1CCOCC1	n	n	n	n	n	n
COc1ccc2c(c1)-c1nc(/N=C/c3cccc(OC)c3O)sc1CC2	n	n	n	n	60.5	n
Cc1cc(/C=C2\Cc3ccccc3C2=O)c(C)n1-c1ccccc1	n	n	n	n	n	89
CC(C)CCN1CCN(Cc2nc(-c3ccc(F)cc3)cs2)CC1CCO (configuration not stated)	n	x	n	n	82.2	n
